Compound activity (PubChem BioAssay)
NF-kB neuron act: compounds increasing NF-kB expression in human neuronal cells; fold change at 12.5 µM; 190,000 tested, 1.6% active; NF-kB reporter expression; hits give high values; in the data active = fold change above about 3.3
STAT1 act: increases IFN-gamma driven STAT1 reporter signal; NIH 3T3 STAT1-luciferase reporter, luminescence; 100% = IFN-gamma alone, no compound; activation (% of control), % at 5.5 µM; 200,000 tested, 2.6% active;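 active = activation above the screen-wide mean activation plus 3 SD, cut at about 130% in these data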;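 note: raw ratio to IFN-gamma control signal so 100% means no change and 0% no light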
STAT3 blocker: inhibitors of IL-6 induced STAT3 signaling; inhibition, % at 5.5 µM; 190,000 tested, 0.89% active; U3A cells, IL-6 STAT3-luciferase reporter, luminescence; host cell line lacks STAT1; AID 862;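 active = inhibition above the mean inhibition across all screened compounds plus 3 SD, cut at about 44% in these data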;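 note: 0% = DMSO only wells and 100% = 100 µM nifuroxazide control wells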
STAT3 act: STAT3 signaling activation | AID 871 | activation (% of control), % at 5.6 µM | U3A cells, IL-6 STAT3-luciferase reporter, luminescence; 100% = signal with IL-6 EC80 alone | 190,000 tested, 0.91% active;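 active = activation above the screen-wide mean of compound activation plus 3 SD, cut at about 130% in these data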;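 note: 0% = background luminescence of wells with medium and substrate only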
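System – human U3A cells carrying STAT3-luciferase construct · Probe or stimulus – Interleukin-6, 33 ng/mL · Schedule – compound 1 h, then IL-6 6 h at 37 °C · Signal – luminescence from STAT3-driven luciferase reporter · Evaluation – percent of IL-6-only median luminescence · Benchmarks – IL-6-only high control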
STAT1 inh: reduces IFN-gamma driven STAT1 reporter signal. NIH 3T3 STAT1-luciferase reporter, luminescence. inhibition, % at 5.5 µM. 200,000 tested, 0.35% active;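 active = inhibition above a set limit, the mean inhibition across all tested compounds plus 3 SD, cut at about 34% in these data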;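 note: 0% = IFN-gamma with DMSO and 100% = IFN-gamma with 300 µM nifuroxazide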
APP 5'UTR act: activates APP 5'UTR luciferase reporter. SH-SY5Y APP 5'UTR luciferase reporter, luminescence; zero percent = DMSO vehicle wells. activation, % at 2 µM. 190,000 tested, 1% active. AID 1276;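 active = activation above a set limit, based on mean plus 3 SD of controls, cut at about 140% in these data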
An asterisk follows results filed as active; . = no result given. Rows were chosen to be rich in hits. Some 4.9% of all compounds tested hit in one or more screens of this group.

SMILES | NF-kB neuron act | STAT1 act | STAT3 blocker | STAT3 act | STAT1 inh | APP 5'UTR act
COc1cccc(-c2cc(C(=O)N3CCCCCC3)no2)c1 | 7.2* | 122 | 28 | 81 | -25 | 151*
O=C(c1cc2ccccc2oc1=O)N(Cc1ccccc1)Cc1ccc2c(c1)OCO2 | 0.59 | 111 | -38 | 135* | -6 | -9
O=c1cc(-c2ccccc2Cl)oc2cc(O)cc(O)c12 | 1.2 | 102 | 2 | 96 | -2 | 23
COc1ccc(/C=C(\C#N)C(=O)OCC(=O)Nc2ccc(C(C)(C)C)cc2)cc1 | 1.3 | 104 | -2 | 102 | -4 | 14
O=C1C(Nc2ccccc2)=C(NS(=O)(=O)c2ccccc2)C(=O)c2ccccc21 | 0.86 | 96 | -35 | 134* | 4 | -10
COc1ccc(NC(=O)C2CSC(C)(C)N2C=O)cc1 (centres undefined) | 1.9 | 100 | 3 | 100 | -1 | 4
Cc1ccc(S(=O)(=O)/N=C(\c2ccc(F)cc2)n2c(C)nc3ccccc32)cc1 | 1.3 | 96 | 7 | 104 | 4 | -17
COc1ccc(CCNC(=O)c2cc(-c3ccccc3OC)on2)cc1OC | 1.1 | 103 | 27 | 85 | -3 | -6
O=C(Nc1cc(S(=O)(=O)N2CCOCC2)ccc1N1CCCC1)c1ccc2c(c1)S(=O)(=O)c1ccccc1C2=O | . | 99 | -5 | 110 | 1 | -7
Oc1ccccc1Nc1ncnc2c1oc1ccccc12 | 1.3 | 110 | -66 | 158* | -11 | -3
CC(=O)Oc1ccc(NC(=O)CSc2ccccc2)cc1 | 4.2* | 106 | -7 | 108 | -7 | -1
Cc1csc(NC(=O)c2ccc(S(C)(=O)=O)cc2)n1 | 2.4 | 130* | -7 | 107 | -34 | 40
Cn1c(N)c(C(=O)c2ccc(C#N)cc2)c(=O)n(C)c1=O | 0.99 | 103 | -12 | 106 | -4 | 2
CS(=O)(=O)c1ccc(C(=O)OCc2nnc(-c3ccc(Cl)cc3)o2)cc1[N+](=O)[O-] | 8.4* | 87 | 11 | 93 | 14 | -19
Cc1ccc(N(CC(=O)NCCSc2ccccn2)S(C)(=O)=O)cc1 | 1.2 | 97 | 6 | 97 | 2 | -20
Cc1ccc(-c2ccnc(-c3ccc(O)cc3)n2)cc1 | 1.5 | 142* | 16 | 89 | -46 | 44
O=C(c1ccc(OC2CCN(CCc3ccccc3)CC2)cc1)N1CCCC(CO)C1 (centres undefined) | 0.92 | 97 | 7 | 98 | 1 | 1
CCCS/C(N)=N/N=C/c1cc(C)ccc1O | 11* | 117 | 3 | 101 | -18 | 150*
NC(=O)c1ccccc1NC(=O)/C=C/C(=O)O | 2.7 | 97 | 10 | 97 | 4 | 14
COc1ccc(CC(=O)Nc2cccc(-c3nnc(-c4ccc(C)cc4)o3)c2)cc1OC | 0.8 | 104 | 18 | 90 | -5 | 9
S=c1[nH]c(-c2ccc(Br)cc2)cn1CCc1ccccc1 | 1.4 | 100 | 13 | 94 | -2 | 5
CC(C)(C)c1nnc(NC(=S)Nc2ccccc2)s1 | 3.6* | 140* | 6 | 96 | -41 | 92
CC(C)(C)NC(=O)C(c1cccs1)N(C(=O)c1csnn1)c1ccccc1F (centres undefined) | 1 | 100 | 3 | 102 | -1 | 3
O=C(CCc1nnc(CCc2ccccc2)o1)N1CCCC1c1nccs1 (centres undefined) | 1.6 | 110 | 14 | 92 | -13 | 1
O=C(CSc1nc2ccccc2o1)Nc1nc(-c2ccccc2)cs1 | 0.5 | 147* | -4 | 109 | -52 | 74
SMILES | NF-kB neuron act | STAT1 act | STAT3 blocker | STAT3 act | STAT1 inh | APP 5'UTR act
N=c1c2c(n(Cc3ccc([N+](=O)[O-])cc3)c3c1CCC3)CCCC2 | 0.74 | 96 | 13 | 96 | 4 | 7
Cc1cccc(-c2nc3cc([N+](=O)[O-])ccc3o2)c1 | 3.5* | 116 | 19 | 87 | -19 | 82
CC(C)C(=O)Nc1nc(-c2ccc([N+](=O)[O-])cc2)cs1 | 1.6 | 120 | 26 | 82 | -24 | 21
Oc1ccc(-c2csc(-c3c[nH]c4ccccc34)n2)c(O)c1 | 4.2* | 144* | -60 | 158* | -49 | 107
O=C(Nc1nnc(C(F)(F)F)s1)c1ccc(Br)s1 | 1.1 | 60 | 46* | 65 | 42* | 31
S=C(Nc1ccc2nsnc2c1)N1CCCCC1 | 2.6 | 132* | 2 | 97 | -36 | 65
O=C(Nc1ccccc1Cl)c1cccc(COc2cc(Cl)ccc2Cl)c1 | 1.6 | 129* | -12 | 111 | -32 | 24
O=S(=O)(Cc1cc(-c2ccc(Cl)cc2)no1)c1ccccc1 | 2.1 | 135* | 12 | 93 | -38 | 44
Cn1cccc1/C=N/N1CCN(c2ccccc2)CC1 | 1.3 | 110 | 21 | 87 | -13 | 2
O=S(=O)(N/N=C/c1cn(Cc2ccccc2)c2ccccc12)c1ccccc1 | 1.2 | 106 | 1 | 102 | -6 | -12
C=CCN1C(=O)CSC1=Nc1ccc(O)cc1 | 3.4* | 97 | 0 | 100 | 4 | 1
CCOC(=O)C(NC(=O)CC)(Nc1cc(C)on1)C(F)(F)F (centres undefined) | 1.2 | 93 | -1 | 102 | 8 | -6
Cn1cccc1C(=O)C(=O)Nc1ccc(Cl)cc1 | 11* | 120 | 31 | 77 | -22 | 186*
Cc1cc(N)n(-c2ccccc2)n1 | 1.2 | 102 | 2 | 100 | -2 | 2
Cc1ccc(-c2cc(=O)c3ccccc3[nH]2)cc1 | 1.7 | 102 | 5 | 94 | -2 | 14
c1ccc(C2CCC3(CC2)Oc2ccccc2C2CC(c4cccnc4)=NN23)cc1 (centres undefined) | 1.3 | 104 | 5 | 94 | -4 | 9
CCCCc1n[nH]c(=S)n1Cc1ccc(Cl)cc1 | 1.1 | 100 | 5 | 100 | 0 | 15
COc1cccc(/C=N/Nc2nn3cnnc3c3ccccc23)c1 | 0.5 | 91 | 32 | 78 | 10 | -8
CC(C)(C)NC(=O)NC(=O)COC(=O)Cc1coc2ccc3ccccc3c12 | 1.1 | 90 | -2 | 105 | 12 | 9
CCN(CC)C(=O)c1cn(-c2ccccc2)nc1-c1ccc2c(c1)OCCO2 | 1 | 90 | 0 | 101 | 9 | -6
Cc1ccccc1-c1nc(-c2cccnc2)no1 | 3.7* | 139* | -11 | 112 | -43 | 76
CCS(=O)(=O)N1CCN(c2ccc(Cl)cc2[N+](=O)[O-])CC1 | 1.1 | 95 | 7 | 97 | 6 | 23
Brc1ccccc1/C=N/Nc1ccccn1 | 2.1 | 122 | -37 | 133 | -25 | 42
CSC(=S)N/N=C(\C)c1ccccc1 | 5.9* | 109 | 18 | 87 | -11 | -3
